Key:
[1] = system: Enterovirus; assay: Inhibitory concentration against rhinovirus 1A; assay type: functional, organism-based
[2] = system: Enterovirus; assay: Inhibitory concentration against rhinovirus 29; assay type: functional, organism-based
[3] = system: Enterovirus; assay: Inhibitory concentration against rhinovirus 1B; assay type: functional, organism-based
In short: (§1)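 Plaque reduction assay against rhinovirus 1B in M-HeLa cell monolayers. IC50 is the concentration giving 50% reduction of plaque formation; pI50 is taken as log (1000/IC50). A reference antiviral was run as a control.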

[4] = system: Enterovirus; assay: Inhibitory concentration against rhinovirus 13; assay type: functional, organism-based
[5] = system: Enterovirus; assay: Inhibitory concentration against rhinovirus 18; assay type: functional, organism-based
[6] = system: Enterovirus; assay: Inhibitory concentration against rhinovirus 3; assay type: functional, organism-based
[7] = system: Enterovirus; assay: Inhibitory concentration against rhinovirus 30; assay type: functional, organism-based
[8] = system: Enterovirus; assay: Inhibitory concentration against rhinovirus 4; assay type: functional, organism-based
[9] = system: Enterovirus; assay: Inhibitory concentration against rhinovirus 15; assay type: functional, organism-based
[10] = system: Enterovirus; assay: Inhibitory concentration against rhinovirus 8; assay type: functional, organism-based
[11] = system: Enterovirus; assay: Inhibitory concentration against rhinovirus 19; assay type: functional, organism-based
[12] = system: rhinovirus B14; assay: Inhibitory concentration against rhinovirus 14; assay type: functional, organism-based, Enterovirus; conditions: Rhinovirus B
[13] = system: Enterovirus; assay: Inhibitory concentration against rhinovirus 5; assay type: functional, organism-based
[14] = Compound was tested for anti-rhinovirus type 1B activity in a plaque inhibition assay using monolayers of M-HeLa cells; assay type: functional, cell-based; conditions: Homo sapiens
[15] = system: Enterovirus; assay: Inhibitory concentration against rhinovirus 21; assay type: functional, organism-based
[16] = system: Enterovirus; assay: Inhibitory concentration against Rhinovirus 2; assay type: functional, organism-based
[17] = system: Enterovirus; assay: Inhibitory concentration against rhinovirus 9; assay type: functional, organism-based
[18] = system: Enterovirus; assay: Inhibitory concentration against rhinovirus 16; assay type: functional, organism-based
[19] = system: Enterovirus; assay: Inhibitory concentration against rhinovirus 31; assay type: functional, organism-based
[20] = species on record: Homo sapiens; assay: Inhibition of plaque formation at 8 uM concentration; assay type: functional
[21] = system: Enterovirus; assay: Inhibitory concentration against Rhinovirus 12; assay type: functional, organism-based
[22] = system: Enterovirus; assay: Inhibitory concentration against Rhinovirus 15; assay type: functional, organism-based
[23] = system: Enterovirus; assay: Inhibition of plaque formation at 2.5 uM concentration against Rhinovirus 3; assay type: functional
[24] = system: Enterovirus; assay: Inhibitory concentration against Rhinovirus 1B; assay type: functional, organism-based; in short: as §1
[25] = system: Enterovirus; assay: Inhibitory concentration against Rhinovirus 13; assay type: functional, organism-based
[26] = system: Enterovirus; assay: Inhibitory concentration against Rhinovirus 1A; assay type: functional, organism-based
[27] = system: Enterovirus; assay: Inhibitory concentration against Rhinovirus 9; assay type: functional, organism-based
[28] = system: rhinovirus B14; assay: Inhibitory concentration against Rhinovirus 14; assay type: functional, organism-based, Enterovirus; conditions: Rhinovirus B
[29] = system: Enterovirus; assay: Inhibition of plaque formation at 8 uM concentration against Rhinovirus 5; assay type: functional, organism-based

## Cc1ccc(Cn2cnc3c(N(C)C)nc(N(C)C)nc32)cc1
[1]
  IC50: < 1.2 µM
[2]
  IC50: 4.9 µM
[3]
  IC50: 1.1 µM
[4]
  IC50: 13 µM
[5]
  IC50: 8.3 µM
[6]
  IC50: > 10 µM
[7]
  IC50: 2.9 µM
[8]
  IC50: > 10 µM
[9]
  IC50: > 10 µM
[10]
  IC50: 14 µM
[11]
  IC50: > 20 µM
[12]
  IC50: 7.9 µM
[13]
  IC50: 17.7 µM
[14]
  IC50: 1.1 µM
[15]
  IC50: > 20 µM
[16]
  IC50: 3.1 µM
[17]
  IC50: 3.5 µM
[18]
  IC50: > 20 µM
[19]
  IC50: 15.1 µM

## Cc1ccc(Cn2cnc3c(N(C)C)nc(S(C)(=O)=O)nc32)cc1
[20]
  inhibition: 24%
[14]
  IC50: 25 µM

## CSc1nc(N(C)C)c2ncn(Cc3ccc(C)cc3)c2n1
[14]
  IC50: 0.34 µM

## Cc1ccc(Cn2cnc3c(N(C)C)nc(N)nc32)cc1
[14]
  IC50: 31 µM

## Cc1ccc(Cn2cnc3c(N(C)C)nc(F)nc32)cc1
[14]
  IC50: 0.34 µM

## CCc1nc(N(C)C)c2ncn(Cc3ccc(C)cc3)c2n1
[14]
  IC50: 2.3 µM

## CNc1nc(N(C)C)c2ncn(Cc3ccc(C)cc3)c2n1
[14]
  IC50: 4.7 µM

## Cc1ccc(Cn2cnc3c(N(C)C)nc(C(F)(F)F)nc32)cc1
[21]
  IC50: 2.6 µM
[22]
  IC50: 1 µM
[23]
  inhibition at 2.5 µM: 43%
[24]
  IC50: 0.03 µM
[14]
  IC50: 0.03 µM
[25]
  IC50: 2.6 µM
[26]
  IC50: 0.1 µM
[16]
  IC50: 5.7 µM
[27]
  IC50: 0.35 µM
[28]
  IC50: 1.2 µM
[29]
  Inhibition: 18%

## Cc1ccc(Cn2cnc3c(N(C)C)nc(C)nc32)cc1
[14]
  IC50: 0.8 µM

## Cc1ccc(Cn2cnc3c(N(C)C)nc(Cl)nc32)cc1
[14]
  IC50: 0.08 µM

## Cc1ccc(Cn2cnc3c(N(C)C)ncnc32)cc1
[14]
  IC50: 8.6 µM

From ChEMBL document CHEMBL1124327, “Synthesis and structure-activity relationships of 2-substituted-6-(dimethylamino)-9-(4-methylbenzyl)-9H-purines with antirhinovirus activity” (J Med Chem, 1989)
